Reference: ChEMBL document CHEMBL4673235, “Synthesis and biological evaluation of ethacrynic acid derivatives bearing sulfonamides as potent anti-cancer agents” (Bioorg Med Chem Lett, 2020)

Columns and labels:
HL-60 [1] = experiment: Cytotoxicity against human HL-60 cells assessed as cell viability at 10 uM by CellTiter Glo luminescent assay relative to control; type: functional; details: read-out: Activity
Summary of the method: (§1)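 Single-concentration screen at 10 µM; percentage viability measured by CellTiter-Glo luminescent quantitation of ATP in metabolically active cells.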

HCT-116 [2] = experiment: Cytotoxicity against human HCT-116 cells assessed as cell viability at 10 uM by CellTiter Glo luminescent assay relative to control; type: functional; details: read-out: Activity; summary of the method: as §1
HL-60 [3] = experiment: Cytotoxicity against human HL-60 cells assessed as reduction in cell viability by CellTiter Glo luminescent assay; type: functional, cell-based
Summary of the method: (§2)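 CellTiter-Glo luminescent read-out of cellular ATP, taken as proportional to viable cell number; percentage viability measured and IC50 derived. MRC5 used as normal (non-cancer) line.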

HCT-116 [4] = experiment: Cytotoxicity against human HCT-116 cells assessed as reduction in cell viability by CellTiter Glo luminescent assay; type: functional, cell-based; summary of the method: as §2
A549 = experiment: Cytotoxicity against human A549 cells assessed as reduction in cell viability by CellTiter Glo luminescent assay; type: functional, cell-based; summary of the method: as §2
MCF7 = experiment: Cytotoxicity against human MCF7 cells assessed as reduction in cell viability by CellTiter Glo luminescent assay; type: functional, cell-based; summary of the method: as §2
PC-3 = experiment: Cytotoxicity against human PC-3 cells assessed as reduction in cell viability by CellTiter Glo luminescent assay; type: functional, cell-based; summary of the method: as §2
U-87 MG = experiment: Cytotoxicity against human U-87 MG cells assessed as reduction in cell viability by CellTiter Glo luminescent assay; type: functional, cell-based, U-87MG ATCC; summary of the method: as §2
SK-OV-3 = experiment: Cytotoxicity against human SK-OV-3 cells assessed as reduction in cell viability by CellTiter Glo luminescent assay; type: functional, cell-based; summary of the method: as §2
MRC5 = experiment: Cytotoxicity against human MRC5 cells assessed as reduction in cell viability by CellTiter Glo luminescent assay; type: cell-based; summary of the method: as §2
[5] = Selectivity index, ratio of IC50 for human MRC5 cells to IC50 for human HL60 cells by CellTiter Glo luminescent assay; type: toxicity; details: MRC5 cells versus HL60 cells, read-out: Ratio IC50
[6] = Selectivity index, ratio of IC50 for human MRC5 cells to IC50 for human A549 cells by CellTiter Glo luminescent assay; type: toxicity; details: MRC5 cells versus A549 cells, read-out: Ratio IC50
Summary of the method: (§3)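 Safety ratio computed as IC50 in MRC5 normal cells divided by IC50 in the cancer line, both from CellTiter-Glo ATP-luminescence viability assays.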

[7] = Selectivity index, ratio of IC50 for human MRC5 cells to IC50 for human MCF7 cells by CellTiter Glo luminescent assay; type: toxicity; details: MRC5 cells versus MCF7 cells, read-out: Ratio IC50; summary of the method: as §3
[8] = Selectivity index, ratio of IC50 for human MRC5 cells to IC50 for human PC-3 cells by CellTiter Glo luminescent assay; type: toxicity; details: MRC5 cells versus PC-3 cells, read-out: Ratio IC50; summary of the method: as §3
[9] = Selectivity index, ratio of IC50 for human MRC5 cells to IC50 for human U-87 MG cells by CellTiter Glo luminescent assay; type: toxicity; details: MRC5 cells versus U-87 MG cells, read-out: Ratio IC50; summary of the method: as §3
[10] = Selectivity index, ratio of IC50 for human MRC5 cells to IC50 for human SK-OV-3 cells by CellTiter Glo luminescent assay; type: toxicity; details: MRC5 cells versus SK-OV-3 cells, read-out: Ratio IC50; summary of the method: as §3
[11] = Selectivity index, ratio of IC50 for human MRC5 cells to IC50 for human HCT-116 cells by CellTiter Glo luminescent assay; type: toxicity; details: MRC5 cells versus HCT-116 cells, read-out: Ratio IC50; summary of the method: as §3
[12] = Selectivity index, ratio of IC50 for human HL-60 cells to IC50 for human HCT-116 cells by CellTiter Glo luminescent assay; type: functional

Row | Compound | viability at 10 µM (HL-60 [1]) [%] | viability at 10 µM (HCT-116 [2]) [%] | IC50 (HL-60 [3]) [nM] | other results
1 | C=C(CC)C(=O)c1ccc(OCC(=O)NC2CCN(S(=O)(=O)c3cccc4cccnc34)CC2)c(Cl)c1Cl | 34 | 84 | 970 | –
2 | C=C(CC)C(=O)c1ccc(OCC(=O)N2CCN(S(=O)(=O)c3cc(Cl)ccc3OC)CC2)c(Cl)c1Cl | 24 | 75 | 1410 | –
3 | C=C(CC)C(=O)c1ccc(OCC(=O)NCCNS(=O)(=O)c2ccc(OC)c(OC)c2)c(Cl)c1Cl | 19 | 97 | 3360 | –
4 | C=C(CC)C(=O)c1ccc(OCC(=O)NC2CCN(S(=O)(=O)c3ccc(OC)cc3)CC2)c(Cl)c1Cl | 25 | 45 | 630 | IC50 (HCT-116 [4]): 1150 nM; IC50 (A549): 67 nM; IC50 (MCF7): 128 nM; IC50 (PC-3): 112 nM; IC50 (U-87 MG): 238 nM; IC50 (SK-OV-3): 309 nM; IC50 (MRC5): 4320 nM; selectivity ratio [5]: 6.85; selectivity ratio [6]: 63.8; selectivity ratio [7]: 33.8; selectivity ratio [8]: 38.6; selectivity ratio [9]: 18.1; selectivity ratio [10]: 14; selectivity ratio [11]: 3.75
5 | C=C(CC)C(=O)c1ccc(OCC(=O)N2CCN(S(=O)(=O)c3ccc([N+](=O)[O-])cc3)CC2)c(Cl)c1Cl | 24 | 100 | 3260 | –
6 | C=C(CC)C(=O)c1ccc(OCC(=O)NC2CCN(S(=O)(=O)c3cc(Cl)ccc3OC)CC2)c(Cl)c1Cl | 16 | – | 700 | IC50 (HCT-116 [4]): 790 nM; IC50 (A549): 55 nM; IC50 (MCF7): 97 nM; IC50 (PC-3): 76 nM; IC50 (U-87 MG): 307 nM; IC50 (SK-OV-3): 150 nM; IC50 (MRC5): 900 nM; selectivity ratio [5]: 1.28; selectivity ratio [6]: 16.3; selectivity ratio [7]: 9.27; selectivity ratio [8]: 11.8; selectivity ratio [9]: 2.93; selectivity ratio [10]: 6; selectivity ratio [11]: 1.13
7 | COc1cccc2c1C(=O)c1c(O)c3c(c(O)c1C2=O)C[C@@](O)(C(=O)CO)C[C@@H]3O[C@H]1C[C@H](N)[C@H](O)[C@H](C)O1 [DOXORUBICIN] | – | – | 10 | IC50 (HCT-116 [4]): 90 nM; IC50 (A549): 56 nM; IC50 (MCF7): 120 nM; IC50 (PC-3): 2 nM; IC50 (U-87 MG): 90 nM; IC50 (MRC5): 39 nM
8 | C=C(CC)C(=O)c1ccc(OCC(=O)NCCNS(=O)(=O)C2CCCCC2)c(Cl)c1Cl | 28 | 91 | 1340 | –
9 | C=C(CC)C(=O)c1ccc(OCC(=O)NC2CCN(S(=O)(=O)C3CCCCC3)CC2)c(Cl)c1Cl | 41 | 61 | 2940 | –
10 | C=C(CC)C(=O)c1ccc(OCC(=O)NC2CCN(S(=O)(=O)c3ccc(OC)cc3OC)CC2)c(Cl)c1Cl | 11 | 90 | 860 | –
11 | C=C(CC)C(=O)c1ccc(OCC(=O)NCCNS(=O)(=O)c2ccc([N+](=O)[O-])cc2)c(Cl)c1Cl | 27 | 59 | 580 | –
12 | C=C(CC)C(=O)c1ccc(OCC(=O)NC2CCN(S(=O)(=O)c3ccc(OC)c(OC)c3)CC2)c(Cl)c1Cl | 25 | 99 | 1310 | –
13 | C=C(CC)C(=O)c1ccc(OCC(=O)N2CCN(S(=O)(=O)c3ccc(OC)cc3OC)CC2)c(Cl)c1Cl | 15 | 40 | 3190 | –
14 | C=C(CC)C(=O)c1ccc(OCC(=O)NCCNS(=O)(=O)c2ccc(OC)cc2)c(Cl)c1Cl | 24 | 97 | 860 | –
15 | C=C(CC)C(=O)c1ccc(OCC(=O)N2CCN(S(=O)(=O)c3ccc(OC)c(OC)c3)CC2)c(Cl)c1Cl | 100 | 89 | – | –
16 | C=C(CC)C(=O)c1ccc(OCC(=O)NC2CCN(S(=O)(=O)c3ccc([N+](=O)[O-])cc3)CC2)c(Cl)c1Cl | 23 | 100 | 2470 | –
17 | C=C(CC)C(=O)c1ccc(OCC(=O)NC2CCN(S(=O)(=O)c3ccc(C)cc3)CC2)c(Cl)c1Cl | 25 | 100 | 980 | –
18 | C=C(CC)C(=O)c1ccc(OCC(=O)N2CCN(S(=O)(=O)c3cccc4cccnc34)CC2)c(Cl)c1Cl | 28 | 100 | 2980 | –
19 | C=C(CC)C(=O)c1ccc(OCC(=O)NCCNS(=O)(=O)c2cc(Cl)ccc2OC)c(Cl)c1Cl | 18 | 78 | 1600 | –
20 | C=C(CC)C(=O)c1ccc(OCC(=O)N2CCN(S(=O)(=O)c3ccc(OC)cc3)CC2)c(Cl)c1Cl | 17 | 21 | 590 | IC50 (HCT-116 [4]): 50 nM; IC50 (A549): 64 nM; IC50 (MCF7): 56 nM; IC50 (PC-3): 24 nM; IC50 (U-87 MG): 207 nM; IC50 (SK-OV-3): 219 nM; IC50 (MRC5): 100 nM; selectivity ratio [5]: 0.16; selectivity ratio [6]: 1.54; selectivity ratio [7]: 1.78; selectivity ratio [8]: 4.03; selectivity ratio [9]: 0.48; selectivity ratio [10]: 0.45; selectivity ratio [11]: 2; Ratio IC50 [12]: 12
21 | C=C(CC)C(=O)c1ccc(OCC(=O)NCCNS(=O)(=O)c2ccc(OC)cc2OC)c(Cl)c1Cl | 35 | 77 | 2790 | –
22 | C=C(CC)C(=O)c1ccc(OCC(=O)N2CCN(S(=O)(=O)c3ccc(C)cc3)CC2)c(Cl)c1Cl | 64 | 100 | – | –
23 | C=C(CC)C(=O)c1ccc(OCC(=O)N2CCN(S(=O)(=O)C3CCCCC3)CC2)c(Cl)c1Cl | 32 | 100 | 2320 | –
24 | C=C(CC)C(=O)c1ccc(OCC(=O)NCCNS(=O)(=O)c2ccc(C)cc2)c(Cl)c1Cl | 17 | 100 | 2370 | –
25 | C=C(CC)C(=O)c1ccc(OCC(=O)NC2CCN(S(C)(=O)=O)CC2)c(Cl)c1Cl | 26 | 73 | 3330 | –
26 | C=C(CC)C(=O)c1ccc(OCC(=O)NCCNS(C)(=O)=O)c(Cl)c1Cl | 21 | 62 | 940 | –
27 | C=C(CC)C(=O)c1ccc(OCC(=O)N2CCN(S(C)(=O)=O)CC2)c(Cl)c1Cl | 24 | 68 | 3390 | –
28 | C=C(CC)C(=O)c1ccc(OCC(=O)NCCNS(=O)(=O)c2cccc3cccnc23)c(Cl)c1Cl | 20 | 100 | 1330 | –
